The source made the active and inactive calls. No cut-off for these calls is given here.
Key:
Schistosoma mansoni [1] = assay: Antiparasitic activity against Schistosoma mansoni larva assessed as reduction of body contractility and movement at 5 ug/ml; type: functional, organism-based
Method in brief: (§1)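 Brazilian S. mansoni maintained in Swiss OF1 mice. Schistosomula recovered 21 days after percutaneous infection with 400 cercariae, and adults 49 days after 120 cercariae. Final concentration was 5 µg/ml for larvae and 50 µg/ml for adults, in RPMI/Tween 80/DMSO (1,000/0.95/3.8). Survival was followed over time and compared by pairwise log-rank tests (α = 1%).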

Schistosoma mansoni [2] = assay: Antiparasitic activity against Schistosoma mansoni adult worm assessed as reduction of body contractility and movement at 50 ug/ml; type: functional, organism-based; method in brief: as §1
Schistosoma mansoni [3] = assay: Antiparasitic activity against Schistosoma mansoni adult worm assessed as reduction of body contractility and movement at 50 ug/ml
Schistosoma mansoni [4] = assay: Antiparasitic activity against Schistosoma mansoni larva assessed as reduction of body contractility and movement at 5 ug/ml within 7 hrs; type: functional, organism-based; method in brief: as §1
Schistosoma mansoni [5] = assay: Antiparasitic activity against Schistosoma mansoni adult worm assessed as reduction of body contractility and movement at 50 ug/ml within 7 hrs
Schistosoma mansoni [6] = assay: Antiparasitic activity against Schistosoma mansoni larva assessed as reduction of body contractility and movement at 5 ug/ml
Schistosoma mansoni [7] = assay: Antiparasitic activity against Schistosoma mansoni assessed as parasite death at 5 ug/ml; type: functional
Method in brief: (§2)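 Schistosomula (day 21) and adults (day 49) were taken from percutaneously infected Swiss OF1 mice. Compounds were serially diluted in DMSO, with the last step into RPMI containing Tween 80, and worms were exposed across a concentration and time range. Survival was recorded and groups compared by pairwise log-rank tests (α = 1%).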

Schistosoma mansoni [8] = assay: Antiparasitic activity against Schistosoma mansoni assessed as parasite death at 300 ug/ml; type: functional; method in brief: as §2
Schistosoma mansoni [9] = assay: Antiparasitic activity against Schistosoma mansoni assessed as parasite death at 100 ug/ml; type: functional; method in brief: as §2
Schistosoma mansoni [10] = assay: Antiparasitic activity against Schistosoma mansoni assessed as parasite death at 10 ug/ml; type: functional; method in brief: as §2

| SMILES | Activity (Schistosoma mansoni [1]) | Activity (Schistosoma mansoni [2]) | Activity (Schistosoma mansoni [3]) | Activity (Schistosoma mansoni [4]) | Activity (Schistosoma mansoni [5]) | Activity (Schistosoma mansoni [6]) | Activity (Schistosoma mansoni [7]) | Activity (Schistosoma mansoni [8]) | Activity (Schistosoma mansoni [9]) | Activity (Schistosoma mansoni [10]) |
| --- | --- | --- | --- | --- | --- | --- | --- | --- | --- | --- |
| CC1(C)COC2(CCC(N[C@H]3CC[C@H](Nc4ccnc5cc(Cl)ccc45)CC3)CC2)OO1 (stereo partly specified) | Active | Active | Active | Active | Active | Active |  |  |  |  |
| Clc1ccc2c(N[C@H]3CC[C@H](NC4CCC5(CC4)OCC4(CCCC4)OO5)CC3)ccnc2c1 (stereo partly specified) | Active | Active | Active | Active | Active | Active | 100% | 100% | 100% | 100% |
| Clc1ccc2c(NCCN3CCC4(CC3)OCC3(CCCCC3)OO4)ccnc2c1 | Active | Active | Active |  | Active | Active |  |  |  |  |
| CC1(C)COC2(CCC(N[C@H]3CC[C@H](Nc4ccnc5cc(C(F)(F)F)ccc45)CC3)CC2)OO1 (stereo partly specified) | Active | Active | Active |  | Active | Active |  |  |  |  |
| O=C(C1CCCCC1)N1CC(=O)N2CCc3ccccc3C2C1 (stereo unspecified) [PRAZIQUANTEL] | Active | Active | Active |  |  | Active | 100% |  |  | 100% |
| CN(C1CCC2(CC1)OCC(C)(C)OO2)[C@H]1CC[C@H](Nc2ccnc3cc(Cl)ccc23)CC1 (stereo partly specified) | Active | Active | Active | inactive | inactive | Active |  |  |  |  |
| Clc1ccc2c(NCCN3CCC4(CC3)OCC3(CCCC3)OO4)ccnc2c1 | Active | Active | Active | Active | Active | Active |  |  |  |  |
| CO[C@H]1O[C@@H]2O[C@@]3(C)CC[C@H]4[C@H](C)CC[C@@H]([C@H]1C)[C@@]24OO3 [ARTEMETHER] |  |  |  |  |  |  |  | 100% |  |  |
| C[C@H]1[C@H](OC(=O)CCC(=O)O)O[C@@H]2O[C@@]3(C)CC[C@H]4[C@H](C)CC[C@@H]1[C@@]24OO3 [ARTESUNATE] |  |  |  |  |  |  |  | 100% |  |  |

— ChEMBL document CHEMBL1649215, “In vitro activities of trioxaquines against Schistosoma mansoni” (2009)
